One may read the LD50 as the dose expected to kill half of the subjects tested. Higher therefore signals lower toxicity. As a reminder, the inhibition in vivo is the change of the read-out against control, counted positive when it falls. A high value points to a strong effect.

Data set [1] can be described thus: In vivo toxic effect was determined in mouse after intraperitoneal administration with 10% aqueous acacia gum; value ranges from 0.27-0.43. Particulars: ip; call rule not given here. It counts as toxicity, organism-based. In outline: (§1)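 Female albino mice (20-30 g), 10 animals per dose, dosed intraperitoneally with compound in solution or suspension; compounds tested as salts unless noted. Mortality was recorded over 7 days.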

In data set [2] the test system is Rattus norvegicus. Nature of the data set: Rat PCA Test(50% inhibition of spot areas)in the female albino rats after ip administration in 10% aqueous acacia gum; Value ranges from (6-147). Particulars: read-out: ID50 (the source's name).
Data set [3] relates to Cavia porcellus. Nature of the data set: Antibronchospatic activity determined by histamine stimulated bronchospasm inhibition in guinea pigs after(i.v.) administration. It counts as functional, Bronchiole. In outline: (§2)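 Guinea pigs, Konzett–Rössler preparation. Bronchospasm was induced with histamine. Compound was given iv (1 mL/kg) 1 min before the agonist, dissolved in saline or saline with slight excess HCl or CH3SO3H (pH 3.5–4). Three doses were tested in duplicate, chosen to give 20–90% inhibition. ID75 was read graphically from log dose–response curves.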

For data set [4], the system named is Rattus norvegicus. Put plainly: Rat PCA Test(50% inhibition of spot areas)in the female albino rats after ip administration in 10% aqueous acacia gum. The format is functional. The settings on record: read-out: ID50 (the source's name). The essentials: (§3)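 Antiserum came from female rats given 1% egg albumin in 0.9% NaCl intramuscularly plus Haemophilus pertussis vaccine (2 × 10^10 organisms) intraperitoneally, and was collected 12 days later. Recipient rats (200-250 g) got it intradermally at a ventral site. After 24 h, groups of 10 received vehicle or compound ip. At 30 min they were challenged iv with 0.3% egg albumin plus 1% Evans blue. Blued skin areas were measured 30 min later.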

The nature of data set [5]: In vivo toxic effect was determined in mouse after intraperitoneal administration with 10% aqueous acacia gum; value ranges from 0.39-0.76. The format is toxicity, organism-based. The settings on record: ip. The essentials: as §1
Data set [6] deals with Cavia porcellus. Put plainly: Antibronchospatic activity was determined by inhibition of histamine stimulated bronchospasm in guinea pigs after (iv) administration. It counts as functional, Bronchiole. The essentials:
as §2

Data set [7] can be described thus: In vivo toxic effect was determined in mouse after intraperitoneal administration with 10% aqueous acacia gum; value ranges from (0.47-0.85). The format is toxicity, organism-based. The settings on record: ip. In outline:
as §1

Data set [8] has as its system Rattus norvegicus. Nature of the data set: Rat PCA Test(50% inhibition of spot areas)in the female albino rats after ip administration in 10% aqueous acacia gum; Value ranges from(26-134). The format is functional. Particulars: read-out: ID50 (the source's name). The essentials:
as §3

Data set [9] is described as follows: In vivo toxic effect was determined in mouse after intraperitoneal administration with 10% aqueous acacia gum; value ranges from 0.39-0.70. Particulars: ip. The format is toxicity, organism-based. The essentials:
as §1

The test system of data set [10] is Rattus norvegicus. Put plainly: Rat PCA Test(50% inhibition of spot areas)in the female albino rats after oral administration in 10% aqueous acacia gum; value ranges from 80-141. The settings on record: read-out: ID50 (the source's name). The format is functional. The essentials:
(§4)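 Female rats (200-250 g) were passively sensitized by ventral intradermal anti-egg-albumin antiserum. This was raised in rats by intramuscular 1% egg albumin plus ip H. pertussis vaccine, with serum taken at 12 days. After 24 h, groups of 10 were dosed orally with compound or vehicle (10 mL/kg). At 60 min, iv challenge used 0.3% egg albumin with 1% Evans blue. Blued areas were measured after 30 min.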

Data set [11] concerns Rattus norvegicus. Put plainly: Rat PCA Test(50% inhibition of spot areas)in the female albino rats after (ip) administration in 10% aqueous acacia gum; value ranges from 45-69. The format is functional. Particulars: read-out: ID50 (the source's name). The essentials: (§5)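 Female albino rats (200–250 g) received intradermal ventral injections of rat anti-egg-albumin antiserum; donors were raised with egg albumin im plus H. pertussis ip, and serum was taken at 12 days. 24 h later, compound was given ip in 10% acacia gum (10 mL/kg), 10 rats/group. Challenge 30 min later was iv 0.3% egg albumin plus 1% Evans blue. Blued areas were measured 30 min after challenge.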

A short description of data set [12]: In vivo toxic effect was determined in mouse after intraperitoneal administration with 10% aqueous acacia gum; value ranges from 0.48-0.77. It counts as toxicity, organism-based. Particulars: ip. The essentials:
as §1

The nature of data set [13]: In vivo toxic effect was determined in mouse after oral administration with 10% aqueous acacia gum; value ranges from 1.23-1.71. It counts as toxicity, organism-based. In outline: (§6)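 Female albino mice, 20-30 g. Compound given orally as solution or suspension in 10% aqueous acacia gum, 10 animals per dose. Deaths recorded over 7 days.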
Data set [14] deals with Rattus norvegicus. Nature of the data set: Rat PCA Test(50% inhibition of spot areas)in the female albino rats after (ip) administration in 10% aqueous acacia gum; value ranges from 145-288. It counts as functional. The settings on record: read-out: ID50 (the source's name). In outline: as §5
The nature of data set [15]: In vivo toxic effect was determined in mouse after oral administration with 10% aqueous acacia gum; value ranges from 3.08-6.27. The format is toxicity, organism-based. In outline:
as §6

For data set [16], the system named is Rattus norvegicus. Nature of the data set: Rat PCA Test(50% inhibition of spot areas)in the female albino rats after (ip) administration in 10% aqueous acacia gum. The format is functional. The settings on record: read-out: ID50 (the source's name). The essentials:
as §5

Data set [17] in a line: In vivo toxicity in mouse after oral administration with 10% aqueous acacia gum. The format is organism-based. The essentials:
as §6

The subject of data set [18] is Rattus norvegicus. Put plainly: Inhibition of mast cell degranulation was assessed in female albino rats at a dose of 45 umol/kg iv. It counts as functional.
In data set [19] the test system is Rattus norvegicus. Nature of the data set: Rat PCA Test(50% inhibition of spot areas)in the female albino rats after oral administration in 10% aqueous acacia gum; value ranges from 110-212. The format is functional. Particulars: read-out: ID50 (the source's name). In outline: as §4
Data set [20] deals with Rattus norvegicus. Put plainly: Rat PCA Test(50% inhibition of spot areas)in the female albino rats after (ip) administration in 10% aqueous acacia gum; value ranges from 57-142. It counts as functional. The settings on record: read-out: ID50 (the source's name). In outline: as §5
For data set [21], the system named is Rattus norvegicus. Put plainly: Inhibition of mast cell degranulation was assessed in female albino rats at a dose of 65 umol/kg iv. The format is functional.
In data set [22] the test system is Rattus norvegicus. Nature of the data set: Rat PCA Test(50% inhibition of spot areas)in the female albino rats after oral administration in 10% aqueous acacia gum; value ranges from 184-369. The settings on record: read-out: ID50 (the source's name). The format is functional. In outline:
as §4

The subject of data set [23] is Rattus norvegicus. Nature of the data set: Rat PCA Test(50% inhibition of spot areas)in the female albino rats after (ip) administration in 10% aqueous acacia gum; value ranges from 99-415. It counts as functional. The settings on record: read-out: ID50 (the source's name). The essentials:
as §3

A short description of data set [24]: In vivo toxic effect was determined in mouse after intraperitoneal administration with 10% aqueous acacia gum; value ranges from 1.82-3.42. The format is toxicity, organism-based. The settings on record: ip. In outline: as §1
Data set [25] concerns Rattus norvegicus. Nature of the data set: Rat PCA Test(50% inhibition of spot areas)in the female albino rats after oral administration in 10% aqueous acacia gum; value ranges from 161-222. The format is functional. Particulars: read-out: ID50 (the source's name). In outline:
as §4

Data set [26] relates to Rattus norvegicus. Put plainly: Rat PCA Test(50% inhibition of spot areas)in the female albino rats after (ip) administration in 10% aqueous acacia gum; value ranges from 128-203. The format is functional. The settings on record: read-out: ID50 (the source's name). In outline: as §5
The test system of the next data set is Mus musculus. Nature of the data set: In vivo toxic effect was determined in mouse after intraperitoneal administration with 10% aqueous acacia gum; NA means poorly absorbed. The format is toxicity, organism-based. Particulars: ip. The essentials:
as §1

Data set [27] is described as follows: In vivo toxic effect was determined in mouse after oral administration with 10% aqueous acacia gum; value ranges from 4.50-5.90. It counts as toxicity, organism-based. In outline: as §6
The subject of data set [28] is Rattus norvegicus. Put plainly: Inhibition of mast cell degranulation was assessed in female albino rats at a dose of 50 umol/kg iv. The format is functional.

SMILES strings stand for the structures.

On to `Cc1c(C)c([N+](=O)[O-])c(C)c(C)c1C(=O)NCCN1CCN(c2ccccn2)CC1.Cl.Cl`, for which the 50% lethal dose (LD50) in [1] was found to be 320 µmol/kg. Further, in the data set on Rattus norvegicus [2], the ED50 is 30 µmol/kg.
As for `Cc1cc(N)cc(C)c1C(=O)NCCN1CCN(c2ccccn2)CC1.Cl`, the ID75 with Cavia porcellus [3] was found to be 5.27 µM/kg. Besides, the ED50 in the data set with Rattus norvegicus [4] is > 167 µmol/kg. Further, the LD50 in data set [5] amounted to 550 µmol/kg.
As for `CCCCOc1cc(C(=O)NCCN2CCN(c3ccccn3)CC2)c2ccccc2n1.Cl.Cl`, the ID75 with Cavia porcellus [6] stood at 8.15 µM/kg. For the same compound, the ED50 with Rattus norvegicus [4] was > 175 µmol/kg. The LD50 in [7] was determined as 540 µmol/kg.
With `Cc1cc([N+](=O)[O-])cc(C)c1C(=O)NCCN1CCN(c2ccccn2)CC1.Cl.Cl`, the ID75 with Cavia porcellus [3] was 4.6 µM/kg. Also, in the data set with Rattus norvegicus [8], the ED50 came out at 78 µmol/kg. In data set [9], this compound had an LD50 of 530 µmol/kg.
Consider `COc1cccc(N2CCN(CCC(=O)Nc3ccc(N)cc3)CC2)n1.Cl.Cl`, for which, in the data set with Cavia porcellus [3], the ID75 came out at 0.4 µM/kg. Also, the ED50 in the data set with Rattus norvegicus [10] is 106 µmol/kg; with Rattus norvegicus [11] it was 56 µmol/kg. For the same compound, the values for the LD50 in data set [12] and in data set [13] were 530 µmol/kg and 1600 µmol/kg, respectively.
On to `COc1cccc(N2CCN(CCC(=O)Nc3ccc([N+](=O)[O-])cc3)CC2)n1.Cl`, for which the ID75 in the data set on Cavia porcellus [3] was determined as 0.16 µM/kg. In addition, in the data set on Rattus norvegicus [14], the ED50 came out at 204 µmol/kg. Further, in data set [15], the median lethal dose (LD50) was determined as 4390 µmol/kg.
Compound `COc1cccc(N2CCN(CCC(=O)Nc3ccccc3[N+](=O)[O-])CC2)n1.Cl` returned an ID75 with Cavia porcellus [3] of 0.52 µM/kg. The ED50 in the data set with Rattus norvegicus [16] is > 237 µmol/kg. Moreover, in data set [17], the median lethal dose (LD50) is > 7100 µmol/kg.
Regarding `CC(=O)Nc1ccc(NC(=O)CCN2CCN(c3ccccn3)CC2)cc1.Cl.Cl`, the inhibition in vivo at 45 µmol/kg with Rattus norvegicus [18] turned out to be 29%. In the data set on Cavia porcellus [3], this compound yielded an ID75 of 0.97 µM/kg. In addition, the ED50 was found to be 153 µmol/kg with Rattus norvegicus [19] and 90 µmol/kg with Rattus norvegicus [20]. Moreover, in data set [17], the 50% lethal dose (LD50) was > 6810 µmol/kg.
Regarding `Cl.Cl.NC(=O)CCN1CCN(c2ccccn2)CC1`, the inhibition in vivo at 65 µmol/kg with Rattus norvegicus [21] came out at 23%. In the data set on Cavia porcellus [3], this compound registered an ID75 of 2.47 µM/kg. Further, the ED50 in the data set with Rattus norvegicus [22] is 260 µmol/kg; in the data set with Rattus norvegicus [23], 203 µmol/kg. The 50% lethal dose (LD50) in [24] worked out at 2440 µmol/kg.
As to `Cl.Cl.O=C(CCN1CCN(c2ccccn2)CC1)Nc1ccc(O)cc1`, in the data set with Cavia porcellus [3], the ID75 was determined as 0.49 µM/kg. In addition, the results for the ED50 in the data set on Rattus norvegicus [25] and with Rattus norvegicus [26] were 189 µmol/kg and 161 µmol/kg, respectively. Moreover, the 50% lethal dose (LD50) result with Mus musculus is “Not Active”; in [27], 5200 µmol/kg. In addition, the inhibition in vivo at 50 µmol/kg with Rattus norvegicus [28] turned out to be 64%.

Source of the values: ChEMBL document CHEMBL1123658, “1-(2-pyridinyl)piperazine derivatives with antianaphylactic, antibronchospastic, and mast cell stabilizing activities” (J Med Chem, 1987).
